# According to ChEMBL document CHEMBL1154881, “Synthesis and antimicrobial activities of novel 1,5-diaryl pyrazoles” (2010):
# How the values were obtained:
# Staphylococcus aureus [1] = experiment: Antibacterial activity against Staphylococcus aureus ATTC 25923 after 24 hrs by disk diffusion method; type: functional
# In short: (§1)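 Disc diffusion, each concentration tested in triplicate on nutrient agar seeded separately with fresh bacteria. Incubation 37 °C, 24 h. Solvent and growth controls included. Zones of inhibition recorded. The K. pneumoniae strain was recultured.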
# Escherichia coli [2] = experiment: Antibacterial activity against Escherichia coli ATTC 25922 after 24 hrs by disk diffusion method; type: functional; in short: as §1
# Pseudomonas aeruginosa [3] = experiment: Antibacterial activity against Pseudomonas aeruginosa ATTC 27853 after 24 hrs by disk diffusion method; type: functional; in short: as §1
# Klebsiella pneumoniae [4] = experiment: Antibacterial activity against Klebsiella pneumoniae after 24 hrs by disk diffusion method; type: functional; in short: as §1
# Pseudomonas aeruginosa [5] = experiment: Antibacterial activity against Pseudomonas aeruginosa ATTC 27853 after 24 hrs by broth dilution method; type: functional; conditions: ATTC 27853, 24 h
# [6] = tested on: Trichophyton mentagrophytes; experiment: Antifungal activity against Trichophyton mentagrophytes after 3 to 4 days by serial plate dilution method; type: functional
# In short: (§2)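 Sabouraud's agar (peptone 1 g, D-glucose 4 g, agar 2 g per 100 ml water, pH 5.7) plates were lawned with spore suspension (a loopful in 3 ml normal saline) and dried 1 h at 37 °C. Wells were punched and filled with compound in DMSO at 10–50 mg/ml, with a DMSO control. Plates in triplicate, 37 °C for 3–4 days.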
# Talaromyces marneffei [7] = experiment: Antifungal activity against Penicillium marneffei after 3 to 4 days by serial plate dilution method; type: functional; in short: as §2
# Aspergillus flavus = experiment: Antifungal activity against Aspergillus flavus NCIM 524 after 3 to 4 days by serial plate dilution method; type: functional; in short: as §2
# Aspergillus fumigatus = experiment: Antifungal activity against Aspergillus fumigatus NCIM 902 after 3 to 4 days by serial plate dilution method; type: functional; in short: as §2
# [8] = tested on: Trichophyton mentagrophytes; experiment: Antifungal activity against Trichophyton mentagrophytes at 10 to 50 ug/ml after 3 to 4 days; type: functional
# Klebsiella pneumoniae [9] = experiment: Antibacterial activity against Klebsiella pneumoniae after 24 hrs by […]
# Staphylococcus aureus [10] = experiment: Antibacterial activity against Staphylococcus aureus ATTC 25923 after 24 hrs by broth dilution method; type: functional; conditions: ATTC 25923, 24 h
# Escherichia coli [11] = experiment: Antibacterial activity against Escherichia coli ATTC 25922 after 24 hrs by broth dilution method; type: functional; conditions: ATTC 25922, 24 h
# Klebsiella pneumoniae [12] = experiment: Antibacterial activity against Klebsiella pneumoniae after 24 hrs by broth dilution method; type: functional
# Talaromyces marneffei [13] = experiment: Antifungal activity against Penicillium marneffei at 10 to 50 ug/ml after 3 to 4 days; type: functional
SMILES,inhibition zone (IZ) (Staphylococcus aureus [1]) [mm],inhibition zone (IZ) (Escherichia coli [2]) [mm],inhibition zone (IZ) (Pseudomonas aeruginosa [3]) [mm],inhibition zone (IZ) (Klebsiella pneumoniae [4]) [mm],MIC (Pseudomonas aeruginosa [5]) [µg/mL],inhibition zone (IZ) [6] [mm],inhibition zone (IZ) (Talaromyces marneffei [7]) [mm],inhibition zone (IZ) (Aspergillus flavus) [mm],inhibition zone (IZ) (Aspergillus fumigatus) [mm],MIC [8] [µg/mL],MIC (Klebsiella pneumoniae [9]) [µg/mL],MIC (Staphylococcus aureus [10]) [µg/mL],MIC (Escherichia coli [11]) [µg/mL],MIC (Klebsiella pneumoniae [12]) [µg/mL],MIC (Talaromyces marneffei [13]) [µg/mL]
O=C(c1cc(-c2ccc(Cl)cc2)n(-c2ccc(F)cc2)n1)N1CCNCC1,<10,<10,19,19,50,19,<10,25,23,50,12.5,–,–,–,–
C#CCN1CCN(C(=O)c2cc(-c3ccc(Cl)cc3)n(-c3ccc(F)cc3)n2)CC1,18,18,<10,17,–,<10,18,<10,19,–,–,12.5,50,50,–
CCOC(=O)c1sc(-c2cc(-c3ccc(Cl)cc3)n(-c3ccc(F)cc3)n2)nc1C,16,18,19,19,–,20,19,22,18,12.5,–,12.5,12.5,50,12.5
N#Cc1ccc(-c2csc(-c3cc(-c4ccc(Cl)cc4)n(-c4ccc(F)cc4)n3)n2)cc1,19,20,19,17,50,22,22,<10,<10,12.5,–,12.5,12.5,–,12.5
O=C(c1cc(-c2ccc(Cl)cc2)n(-c2ccc(F)cc2)n1)N1CCC(O)CC1,23,24,29,21,–,26,24,29,27,12.5,12.5,12.5,12.5,–,12.5
CS(=O)(=O)OC1CCN(C(=O)c2cc(-c3ccc(Cl)cc3)n(-c3ccc(F)cc3)n2)CC1,26,28,21,23,50,28,29,31,25,12.5,12.5,12.5,12.5,–,12.5
O=C1CCN(C(=O)c2cc(-c3ccc(Cl)cc3)n(-c3ccc(F)cc3)n2)CC1,24,27,18,25,12.5,24,29,18,26,50,12.5,12.5,12.5,–,12.5
O=C(O)c1cn(C2CC2)c2cc(N3CCNCC3)c(F)cc2c1=O [CIPROFLOXACIN],23,32,28,24,6.25,–,–,–,–,–,6.25,6.25,6.25,–,–
